Reference: ChEMBL document CHEMBL1250498, “Design, synthesis and pro-apoptotic antitumour properties of indole-based 3,5-disubstituted oxadiazoles” (Eur J Med Chem, 2010)

Tested on: not listed separately
Assay: Anticancer activity against human COLO320 cells after 72 hrs by WST-1 assay
Type: functional, cell-based
Details: COLO 320, 72 h
How it was run: (§1)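 Cells grown in DMEM with 2 mM L-glutamine, 10% FBS, 2.5% horse serum, penicillin and streptomycin, 37 °C, 5% CO2. Seeded at 2 × 10³/well, exposed 72 h to 0.1–50 µM (DMSO ≤0.2% in medium). WST-1 formazan absorbance read at 450 nm. Inhibition taken as % absorbance reduction versus control; IC50 from non-linear least-squares fit. Triplicate, independent experiments averaged.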

Row | SMILES | IC50 [µM]
1 | Cc1noc(-c2cc3ccccc3[nH]2)n1 | 11.8
2 | COc1ccc2[nH]c(-c3nc(C)no3)cc2c1 | 10.4
3 | Cc1noc(-c2cc3cc(F)ccc3[nH]2)n1 | 18.1
4 | Cc1noc(-c2cc3cc(Cl)ccc3[nH]2)n1 | 19.5
5 | c1ccc(-c2noc(-c3cc4ccccc4[nH]3)n2)cc1 | 12
6 | Nc1noc(-c2cc3ccccc3[nH]2)n1 | 27.7
7 | COc1ccc2[nH]c(-c3nc(-c4ccccc4)no3)cc2c1 | 18.7
8 | Oc1ccc2[nH]c(-c3nc(-c4ccccc4)no3)cc2c1 | 15.7
9 | Fc1ccc2[nH]c(-c3nc(-c4ccccc4)no3)cc2c1 | 10.8
10 | O=[N+]([O-])c1ccc2[nH]c(-c3nc(-c4ccccc4)no3)cc2c1 | 12.5
11 | Clc1ccc2[nH]c(-c3nc(-c4ccccc4)no3)cc2c1 | 16.5

Tested on: MIA PaCa-2
Assay: Anticancer activity against human MIAPaCa2 cells after 72 hrs by WST-1 assay
Type: functional, cell-based
Details: MIA PaCa-2, 72 h
How it was run: as §1

Row | SMILES | IC50 [µM]
12 | Cc1noc(-c2cc3ccccc3[nH]2)n1 | 30.5
13 | COc1ccc2[nH]c(-c3nc(C)no3)cc2c1 | > 50
14 | Cc1noc(-c2cc3cc(F)ccc3[nH]2)n1 | 19.4
15 | Cc1noc(-c2cc3cc(Cl)ccc3[nH]2)n1 | > 50
16 | c1ccc(-c2noc(-c3cc4ccccc4[nH]3)n2)cc1 | 22
17 | Nc1noc(-c2cc3ccccc3[nH]2)n1 | 18.7
18 | COc1ccc2[nH]c(-c3nc(-c4ccccc4)no3)cc2c1 | 32.6
19 | Oc1ccc2[nH]c(-c3nc(-c4ccccc4)no3)cc2c1 | 13
20 | Fc1ccc2[nH]c(-c3nc(-c4ccccc4)no3)cc2c1 | 33.6
21 | O=[N+]([O-])c1ccc2[nH]c(-c3nc(-c4ccccc4)no3)cc2c1 | > 50
22 | Clc1ccc2[nH]c(-c3nc(-c4ccccc4)no3)cc2c1 | 23.1

Tested on: MCF7
Assay: Anticancer activity against human MCF7 cells after 72 hrs by WST-1 assay
Type: functional, cell-based
Details: MCF7, 72 h
How it was run: as §1

Row | SMILES | IC50 [µM]
23 | Cc1noc(-c2cc3ccccc3[nH]2)n1 | > 50
24 | COc1ccc2[nH]c(-c3nc(C)no3)cc2c1 | 16.7
25 | Cc1noc(-c2cc3cc(F)ccc3[nH]2)n1 | 12.4
26 | Cc1noc(-c2cc3cc(Cl)ccc3[nH]2)n1 | 34.4
27 | c1ccc(-c2noc(-c3cc4ccccc4[nH]3)n2)cc1 | 45.7
28 | Nc1noc(-c2cc3ccccc3[nH]2)n1 | > 50
29 | COc1ccc2[nH]c(-c3nc(-c4ccccc4)no3)cc2c1 | > 50
30 | Oc1ccc2[nH]c(-c3nc(-c4ccccc4)no3)cc2c1 | 26
31 | Fc1ccc2[nH]c(-c3nc(-c4ccccc4)no3)cc2c1 | 35
32 | O=[N+]([O-])c1ccc2[nH]c(-c3nc(-c4ccccc4)no3)cc2c1 | > 50
33 | Clc1ccc2[nH]c(-c3nc(-c4ccccc4)no3)cc2c1 | 29.1

Tested on: Jurkat
Assay: Anticancer activity against human Jurkat cells after 72 hrs by WST-1 assay
Type: functional, cell-based
Details: not given
How it was run: as §1

Row | SMILES | IC50 [µM]
34 | Cc1noc(-c2cc3ccccc3[nH]2)n1 | > 50
35 | COc1ccc2[nH]c(-c3nc(C)no3)cc2c1 | 19.9
36 | Cc1noc(-c2cc3cc(F)ccc3[nH]2)n1 | 22.9
37 | Cc1noc(-c2cc3cc(Cl)ccc3[nH]2)n1 | 21.6
38 | c1ccc(-c2noc(-c3cc4ccccc4[nH]3)n2)cc1 | > 50
39 | Nc1noc(-c2cc3ccccc3[nH]2)n1 | > 50
40 | COc1ccc2[nH]c(-c3nc(-c4ccccc4)no3)cc2c1 | > 50
41 | Oc1ccc2[nH]c(-c3nc(-c4ccccc4)no3)cc2c1 | 26.9
42 | Fc1ccc2[nH]c(-c3nc(-c4ccccc4)no3)cc2c1 | 33.8
43 | O=[N+]([O-])c1ccc2[nH]c(-c3nc(-c4ccccc4)no3)cc2c1 | > 50
44 | Clc1ccc2[nH]c(-c3nc(-c4ccccc4)no3)cc2c1 | > 50

Tested on: COLO 320
Assay: Induction of apoptosis in human COLO320 cells assessed as increase in intraneucleosomal DNA fragmentation at 100 uM after 24 hrs by ELISA relative to control
Type: functional
Details: not given
How it was run: (§2)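 Dosed at 100 µM for 24 h. Trypsin-harvested cells pooled with detached cells. Cytoplasmic histone-associated DNA fragments (released nucleosomes) measured by sandwich ELISA using a mouse monoclonal anti-DNA/histone antibody. Given as fold over untreated control; duplicate, mean ± SEM.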

Row | SMILES | fold change (FC)
45 | Cc1noc(-c2cc3cc(F)ccc3[nH]2)n1 | 1
46 | c1ccc(-c2noc(-c3cc4ccccc4[nH]3)n2)cc1 | 2.5
47 | Oc1ccc2[nH]c(-c3nc(-c4ccccc4)no3)cc2c1 | 4.3
48 | Fc1ccc2[nH]c(-c3nc(-c4ccccc4)no3)cc2c1 | 5.3
49 | Clc1ccc2[nH]c(-c3nc(-c4ccccc4)no3)cc2c1 | 2.1

Tested on: MIA PaCa-2
Assay: Induction of apoptosis in human MIAPaCa2 cells assessed as increase in intraneucleosomal DNA fragmentation at 100 uM after 24 hrs by ELISA relative to control
Type: functional
Details: not given
How it was run: as §2

Row | SMILES | fold change (FC)
50 | Cc1noc(-c2cc3cc(F)ccc3[nH]2)n1 | 7.3
51 | c1ccc(-c2noc(-c3cc4ccccc4[nH]3)n2)cc1 | 1.4
52 | Oc1ccc2[nH]c(-c3nc(-c4ccccc4)no3)cc2c1 | 7.3
53 | Fc1ccc2[nH]c(-c3nc(-c4ccccc4)no3)cc2c1 | 6.9
54 | Clc1ccc2[nH]c(-c3nc(-c4ccccc4)no3)cc2c1 | 1.9

Tested on: COLO 320
Assay: Induction of apoptosis in human COLO320 cells assessed as increase in caspase 3/7 activation at 100 uM after 24 hrs by spectrophotometry relative to control
Type: functional
Details: not given
How it was run: (§3)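 Seeded at 7 × 10³/well and dosed 100 µM for 24 h. Caspase-3/7 substrate then added; fluorescence read with excitation 485 nm and emission 530 nm. Result given as the ratio of treated-cell signal to untreated vehicle-only cells.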

Row | SMILES | fold change (FC)
55 | Cc1noc(-c2cc3cc(F)ccc3[nH]2)n1 | 1.5
56 | c1ccc(-c2noc(-c3cc4ccccc4[nH]3)n2)cc1 | 3.1
57 | Oc1ccc2[nH]c(-c3nc(-c4ccccc4)no3)cc2c1 | 3.6
58 | Fc1ccc2[nH]c(-c3nc(-c4ccccc4)no3)cc2c1 | 4.4
59 | Clc1ccc2[nH]c(-c3nc(-c4ccccc4)no3)cc2c1 | 1.3

Tested on: MIA PaCa-2
Assay: Induction of apoptosis in human MIAPaCa2 cells assessed as increase in caspase 3/7 activation at 100 uM after 24 hrs by spectrophotometry relative to control
Type: functional
Details: not given
How it was run: as §3

Row | SMILES | fold change (FC)
60 | Cc1noc(-c2cc3cc(F)ccc3[nH]2)n1 | 1.3
61 | c1ccc(-c2noc(-c3cc4ccccc4[nH]3)n2)cc1 | 1.2
62 | Oc1ccc2[nH]c(-c3nc(-c4ccccc4)no3)cc2c1 | 0.7
63 | Fc1ccc2[nH]c(-c3nc(-c4ccccc4)no3)cc2c1 | 1.2
64 | Clc1ccc2[nH]c(-c3nc(-c4ccccc4)no3)cc2c1 | 1.9
